The list is not random: actives were taken first. Their share in the collection is about 4.5%.
CHO parental Ca: ATP-evoked calcium signal inhibitors, parental CHO, primary screen, counter-screen for OX1R antagonist project, cell-based, fluorescence, Fluo-8 calcium dye | inhibition, % at 5.6 µM | AID 463079, 2010 | 330,000 tested, 0.63% active | parental CHO-K1, ATP-induced calcium, Fluo-8 fluorescence;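 active = inhibition above that plate's mean sample inhibition plus 3 SD, cut at about 26% in these data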;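 also: 0% = ATP-challenged DMSO wells and 100% = DMSO wells without ATP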
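material = parental CHO cells | also added = ATP as calcium-mobilizing challenge | dosing = single point at 5.6 µM | detection = intracellular calcium via Fluo-8 no-wash fluorescent dye | read-out = % inhibition | benchmarks = low control ATP plus DMSO, high control DMSO only | repeats = one well per compound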
OX1R antag-1: antagonists of human orexin 1 receptor (OX1R); inhibition, % at 6.6 µM; AID 485270, 2010; OX1R-expressing cells, FRET antagonist read-out; 330,000 tested, 1.8% active; in the data active = inhibition mostly above about 38%, no sharp cut-off; inactive = mostly below about 40%;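 also: 0% = agonist challenge alone and 100% = reference antagonist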
TAAR1 ag: human TAAR1 agonists, primary screen, Fluo-8 calcium fluorescence, CHO RD-HGA16 cells | Trace amine-associated receptor 1 (Homo sapiens), Q96RJ0 | vehicle wells 0%, saturating PEA agonist 100% | activation, % at 3 µM | 360,000 tested, 0.99% active | AID 624467, 2012;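 active = activation above the mean activation of all test compounds in the run plus 3 SD, cut at about 38% in these data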
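Signal – calcium-sensitive Fluo-8 signal, excitation 470-495, emission 515-575 nm · System – RD-HGA16 (CHO) cells co-expressing Gα16 and hTAAR1 · Incubation – 17-24 h seeding, 75 min 37 °C dye, 30 min RT · Compound dosing – 3 µM single concentration · Repeats – no replicates (n 1)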
GPR7 antag: GPR7 receptor antagonists, primary screen, cell-based, fluorescence, single concentration; GPR7-expressing cells, fluorescence antagonist assay; 290,000 tested, 1.1% active; Neuropeptides B/W receptor type 1 (Homo sapiens), P48145; inhibition, % at 4.4 µM; in the data active = inhibition above about 16%, passing the limit was not always enough;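 also: cells stimulated with the agonist NPW; 0% = agonist with vehicle and 100% = vehicle without agonist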
Target sequence (P48145 whole entry, looked up): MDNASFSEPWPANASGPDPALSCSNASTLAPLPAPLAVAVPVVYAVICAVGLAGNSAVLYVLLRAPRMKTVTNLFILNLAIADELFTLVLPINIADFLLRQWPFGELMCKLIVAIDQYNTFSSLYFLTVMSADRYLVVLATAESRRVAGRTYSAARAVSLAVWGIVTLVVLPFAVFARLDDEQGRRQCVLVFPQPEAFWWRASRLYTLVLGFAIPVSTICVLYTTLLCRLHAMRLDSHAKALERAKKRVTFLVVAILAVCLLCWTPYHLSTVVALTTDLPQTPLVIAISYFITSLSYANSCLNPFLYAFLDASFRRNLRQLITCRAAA
OX1R antag-2: OX1R (HCRTR1) antagonists, primary screen, fluorescence, CHO/OX1R cells, Fluo-8 calcium, orexin A; Fluo-8 calcium fluorescence; 330,000 tested, 0.43% active; Orexin/Hypocretin receptor type 1 (Homo sapiens), O43613; inhibition, % at 5 µM;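 active = inhibition above its plate's threshold, mean inhibition of all tested compounds on the plate plus 3 SD, cut at about 37% in these data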;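 also: 0% = orexin A challenge wells and 100% = SB-334867-A antagonist wells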
TAAR1 antag: human TAAR1 antagonists, primary screen, Fluo-8 calcium fluorescence, CHO RD-HGA16 cells. inhibition, % at 3 µM. Trace amine-associated receptor 1 (Homo sapiens), Q96RJ0. 360,000 tested, 1.5% active. antagonist;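 active = inhibition above a per-plate cutoff, the mean inhibition of test compounds on that plate plus 3 SD, cut at about 49% in these data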;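 also: 0% = DMSO plus EC80 beta-PEA response and 100% = DMSO alone without agonist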
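Test system: hTAAR1-expressing CHO RD-HGA16 cells, Gα16-coupled; Probe or stimulus: EC80 β-phenethylamine stimulus; Compound dosing: single nominal final test compound concentration of 3 µM; Timing: 140 s kinetic read after compound, 140 s after agonist; Signal: Fluo-8 calcium-sensitive fluorescence; Measure: % inhibition of agonist calcium response; Controls: DMSO and EC80 PEA controls.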
GPR7 antag cf: GPR7 receptor antagonists, confirmation, cell-based, fluorescence, single concentration; shares compounds with GPR7 antag; GPR7-expressing cells, calcium fluorescence antagonist mode; inhibition, % at 4.4 µM; 2,400 tested, 52% active; in the data active = inhibition above about 24%;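 also: stimulated with the GPR7 agonist NPW; 0% = agonist plus vehicle and 100% = vehicle alone without agonist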
MCHR1 antagonist: MCHR1 antagonists in cells, counter-screen for GPR7 antagonist project, cell-based, fluorescence, human | shares compounds with GPR7 antag | MCHR1-expressing cells, fluorescence antagonist assay | inhibition, % at 4.4 µM | 2,400 tested, 62% active | AID 2148, 2009; in the data active = inhibition above about 22%;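 also: 0% = vehicle with agonist and 100% = vehicle without agonist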
Numbers without * were called inactive.

Screening CCOc1cc(S(=O)(=O)N2CCCCC2)ccc1Cl returned CHO parental Ca -24, OX1R antag-1 15, TAAR1 ag -4, GPR7 antag 25*, OX1R antag-2 -31, TAAR1 antag 2, GPR7 antag cf -8 and MCHR1 antagonist 28*.
O=C(Cn1nc([N+](=O)[O-])nc1Br)NC(c1ccccc1)c1ccccc1 was read as CHO parental Ca -14, OX1R antag-1 22, TAAR1 ag 3, GPR7 antag 34*, OX1R antag-2 -26, TAAR1 antag 14, GPR7 antag cf 12 and MCHR1 antagonist 14.
Screening CC(=O)Nc1ccc2cc3ccc(NC(C)=O)cc3nc2c1 returned CHO parental Ca -3, OX1R antag-1 32, TAAR1 ag 2, GPR7 antag 15*, OX1R antag-2 -29, TAAR1 antag -7, GPR7 antag cf -8 and MCHR1 antagonist -6.
`O=[N+]([O-])c1ccc(-c2ccc(S(=O)(=O)N3CCOCC3)cc2)cc1` gave CHO parental Ca -3, OX1R antag-1 14, TAAR1 ag 3, GPR7 antag -3, OX1R antag-2 -14 and TAAR1 antag -3.
`Cc1ccc(CSCCNC(=O)CSCc2ccc([N+](=O)[O-])cc2)cc1` gave CHO parental Ca -17, OX1R antag-1 7, TAAR1 ag 4, GPR7 antag 27*, OX1R antag-2 -18, TAAR1 antag 17, GPR7 antag cf 49* and MCHR1 antagonist 45*.
CCc1nc2c(OCc3ccc(C(F)(F)F)cc3)cccn2c1N(C)C(=O)c1ccc(C)cc1 was read as TAAR1 ag -1 and TAAR1 antag -20.
Screening O=C(NC1CCCCC1)c1cc(-c2ccc(F)cc2)on1 returned CHO parental Ca -7, OX1R antag-1 12, TAAR1 ag 0, GPR7 antag 8, OX1R antag-2 -11 and TAAR1 antag 4.
Cc1cc(=O)oc2cc(OCC(=O)N3CCN(C(=O)C4COc5ccccc5O4)CC3)ccc12 (configuration not stated) was read as CHO parental Ca -11, OX1R antag-1 12, TAAR1 ag 7, GPR7 antag 5, OX1R antag-2 -14 and TAAR1 antag 16.
NS(=O)(=O)c1ccc2nc(NC(=O)Nc3ccc(F)cc3)sc2c1 was read as CHO parental Ca 10, OX1R antag-1 28, TAAR1 ag 17, GPR7 antag 34*, OX1R antag-2 4, TAAR1 antag 8, GPR7 antag cf 50* and MCHR1 antagonist 15.
For O=C(Oc1ccc[nH]c1=O)C1CC1 the results were TAAR1 ag 2 and TAAR1 antag -6.
`Cc1cc(Cl)ccc1OCC(=O)N1CCN(c2ncccn2)CC1` gave CHO parental Ca -17, OX1R antag-1 15, TAAR1 ag 2, GPR7 antag 24*, OX1R antag-2 -21, TAAR1 antag 18, GPR7 antag cf -6 and MCHR1 antagonist 3.
Screening COc1cccc2c1C(=O)c1ccc3ccccc3c1C2=O returned CHO parental Ca -17, OX1R antag-1 16, GPR7 antag -9 and OX1R antag-2 -10.

High-throughput results as filed in PubChem BioAssay.
